# Measured values collected from several papers.
# Lines come from different studies, so protocols differ.
# Target: NUAK family SNF1-like kinase 1 (NUAK1, Homo sapiens, UniProt O60285)
# Sequence (O60285 1-661, as in one of the studies): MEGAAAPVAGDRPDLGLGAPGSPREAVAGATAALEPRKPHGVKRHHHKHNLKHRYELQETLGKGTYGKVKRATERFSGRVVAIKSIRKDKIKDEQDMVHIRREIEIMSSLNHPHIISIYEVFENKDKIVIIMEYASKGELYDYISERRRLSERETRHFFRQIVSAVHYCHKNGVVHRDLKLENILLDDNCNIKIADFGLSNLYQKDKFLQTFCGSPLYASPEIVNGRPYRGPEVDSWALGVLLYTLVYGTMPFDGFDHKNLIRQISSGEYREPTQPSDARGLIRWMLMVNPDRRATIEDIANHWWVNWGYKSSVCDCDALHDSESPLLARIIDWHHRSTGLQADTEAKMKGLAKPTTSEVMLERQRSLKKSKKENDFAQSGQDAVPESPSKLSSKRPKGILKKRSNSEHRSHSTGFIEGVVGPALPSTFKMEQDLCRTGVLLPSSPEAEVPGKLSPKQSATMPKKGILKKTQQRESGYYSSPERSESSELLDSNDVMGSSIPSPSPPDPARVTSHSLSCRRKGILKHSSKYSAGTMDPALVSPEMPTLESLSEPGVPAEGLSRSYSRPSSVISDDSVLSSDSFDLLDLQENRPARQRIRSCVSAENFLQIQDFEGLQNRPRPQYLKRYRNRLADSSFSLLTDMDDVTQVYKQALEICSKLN
SMILES,assay,setting,measurement,value
O=C1NC(=O)c2cc(Nc3ccc(F)cc3)c(Nc3ccc(F)cc3)cc21,cell-free assay,0.5 µM,remaining signal,94%
CNC(=O)c1cc(Oc2ccc(NC(=O)Nc3ccc(Cl)c(C(F)(F)F)c3)cc2)ccn1,"enzyme activity, inhibitor",0.3 µM,inhibition,-3%
NS(=O)(=O)c1ccc(CNc2nc(Nc3cccc(CN4CCOCC4)c3)ncc2Br)cc1,"enzyme activity, inhibitor, radiometric",1 µM,remaining activity,23%
Cc1cc(NC(=O)c2cccc3cc(-c4cccc5[nH]nc(N)c45)ccc23)ccc1F,"enzyme activity, inhibitor",0.1 µM,activity vs control,100%
c1cc(CN2CCOCC2)cc(Nc2nccc(NCCc3cnc[nH]3)n2)c1,"enzyme activity, inhibitor, radiometric",1 µM,remaining activity,14%
c1ccc(N2CCN(Cc3nc4ccccc4[nH]3)CC2)nc1,"binding, competition with immobilised ligand",1 µM,remaining binding,89%
Cc1nn(CC(F)(F)F)cc1Nc1ncc(Br)c(NCc2ccc(S(N)(=O)=O)cc2)n1,"enzyme activity, inhibitor, radiometric",1 µM,remaining activity,58%
CO[C@H]1CC[C@H](CNc2ccc(S(=O)(=O)NC(=O)c3ccc(N4CCN(CC5=C(c6ccc(Cl)cc6)CC(C)(C)CC5)CC4)cc3Oc3cnc4[nH]ccc4c3)cc2[N+](=O)[O-])CC1,"cell-free assay, competition with immobilised ligand",1 µM,remaining binding,100%
Cc1ccc(NC(=O)c2ccc(C)c(C(F)(F)F)c2)cc1C#Cc1nn(C2CCC(O)CC2)c2ncnc(N)c12 (stereo not drawn),cell-free assay,10 µM,remaining signal,108%
NS(=O)(=O)c1ccc(CNc2ccnc(Nc3cccc(CN4CCOCC4)c3)n2)cc1,"enzyme activity, inhibitor, radiometric",1 µM,remaining activity,79%
CNC(=O)Nc1ccc2c(c1)CC[C@@]21OC(=O)N(CC(=O)N(Cc2ccc(F)cc2)[C@@H](C)C(F)(F)F)C1=O,"cell-free assay, competition with immobilised ligand",1 µM,remaining binding,94%
O=C1Nc2ccc(Cl)cc2C1=Cc1cc(Cl)c(O)c(Cl)c1,cell-free assay,0.5 µM,remaining signal,72.5%
CN1CCc2cc(Nc3ncc(C4CC4)c(NCCCNC(=O)C4CCC4)n3)ccc2C1,"enzyme activity, inhibitor, radiometric",1 µM,remaining activity,6%
Cc1ccc(Nc2nccc(N(C)c3ccc4c(C)n(C)nc4c3)n2)cc1S(N)(=O)=O,"enzyme activity, inhibitor",10 µM,inhibition,76%
O=C(Nc1ccc(Oc2ccc(F)cc2)cc1)N1CCc2ncccc2[C@H]1c1ccc(F)cc1,"cell-free assay, competition with immobilised ligand",1 µM,remaining binding,92%
Cc1nn(CC(F)(F)F)cc1Nc1ncc(Br)c(NCCc2cnc[nH]2)n1,"enzyme activity, inhibitor, radiometric",1 µM,remaining activity,13%
O=C1NC(c2ccccn2)Sc2ccccc21 (stereo not drawn),"cell-free assay, competition with immobilised ligand",1 µM,remaining binding,95%
FC(F)c1nc2ccccc2n1-c1nc(N2CCOCC2)nc(N2CCOCC2)n1,"enzyme activity, inhibitor",10 µM,remaining activity,90%
CCCS(=O)(=O)Nc1ccc(F)c(C(=O)c2c[nH]c3ncc(-c4ccc(Cl)cc4)cc23)c1F,"enzyme activity, inhibitor",1 µM,inhibition,< 20%
O=C(NCCCNc1nc(Nc2cccc(NC(=O)N3CCCC3)c2)ncc1I)c1cccs1,"enzyme activity, inhibitor, radiometric",1 µM,remaining activity,2%
COc1cc2c(Nc3ccc(Br)cc3F)ncnc2cc1OCC1CCN(C)CC1,cell-free assay,0.5 µM,remaining signal,92.7%
CN([C@@H]1CCc2c(CC(=O)O)c3ccccc3n2C1)S(=O)(=O)c1ccc(F)cc1,"cell-free assay, competition with immobilised ligand",1 µM,remaining binding,100%
NS(=O)(=O)c1ccc(CNc2ccnc(Nc3cccc(NC(=O)N4CCCC4)c3)n2)cc1,"enzyme activity, inhibitor, radiometric",1 µM,remaining activity,78%
CC(=O)Nc1c(C(C)=O)c(=O)n(C)c2nc(-c3ccc(Cl)cc3Cl)c(-c3ccc(Cl)cc3)cc12,"cell-free assay, competition with immobilised ligand",1 µM,remaining binding,100%
CN(C)C1CCN(CC#Cc2nn(C3CCCC3)c3nc(NCc4ccccc4)ncc23)C1 (stereo not drawn),"enzyme activity, inhibitor, FRET",1 µM,inhibition,10%
CN(C)C(=O)Cn1cc(-c2nc(C3(c4ccc(-c5cnc(N)nc5)cc4)CC3)no2)cn1,"cell-free assay, competition with immobilised ligand",1 µM,remaining binding,82%
O=C(Nc1cnn(-c2csc(C(=O)NC3COC3)c2)c1)Nc1c(F)cccc1Cl,"enzyme activity, inhibitor",5 µM,remaining activity,95.2%
